Assay outcomes deposited in PubChem BioAssay by several laboratories.
CASP6 VEID inh: caspase-6 (human) enzyme inhibition. purified caspase-6, Z-VEID-R110 cleavage fluorescence. inhibition, % at 12.5 µM. 350,000 tested, 0.53% active. AID 686996;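 active = mean inhibition across replicates at least about 35%, with every replicate also reaching that limit, limit read from the data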;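 note: 0% = median of neutral control wells and 100% = no fluorescence left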
Target sequence (P55212 24-179 limits assumed): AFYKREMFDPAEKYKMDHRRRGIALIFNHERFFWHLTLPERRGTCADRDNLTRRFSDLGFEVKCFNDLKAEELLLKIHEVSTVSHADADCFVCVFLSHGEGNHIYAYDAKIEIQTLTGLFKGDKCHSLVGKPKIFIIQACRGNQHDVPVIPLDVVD
Target sequence (P55212 194-293 limits assumed): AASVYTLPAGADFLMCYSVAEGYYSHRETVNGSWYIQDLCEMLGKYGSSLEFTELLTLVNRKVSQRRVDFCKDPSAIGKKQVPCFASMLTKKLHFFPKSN
TDP2 absorb: TDP2 (human) inhibition, absorbance primary screen | recombinant TDP2, T5PNP hydrolysis, p-nitrophenol absorbance 415 nm | inhibition, % at 12.8 µM | 370,000 tested, 0.34% active | O95551;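 active = inhibition above the mean of all tested compounds plus 3 SD, set per campaign, cut at about 25% in these data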;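 note: 0% = DMSO with enzyme and 100% = buffer with substrate but no TDP2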
Target sequence (O95551 whole entry, looked up): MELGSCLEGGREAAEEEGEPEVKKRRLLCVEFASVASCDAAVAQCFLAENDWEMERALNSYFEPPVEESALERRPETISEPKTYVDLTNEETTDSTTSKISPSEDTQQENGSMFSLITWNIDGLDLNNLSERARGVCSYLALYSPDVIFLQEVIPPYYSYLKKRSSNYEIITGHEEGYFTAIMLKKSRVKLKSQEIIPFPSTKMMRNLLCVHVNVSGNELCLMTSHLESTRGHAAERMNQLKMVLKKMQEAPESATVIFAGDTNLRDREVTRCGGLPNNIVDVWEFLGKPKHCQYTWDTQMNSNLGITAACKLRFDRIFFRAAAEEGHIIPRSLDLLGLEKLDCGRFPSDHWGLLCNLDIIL
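Test system: Human TDP2 enzyme | Reagent: 5 mM T5PNP | Compound dosing: 12.8 µM single point, 1% DMSO | Incubation: Enzyme reaction with compound for 2 h at 37 °C | Technique: p-Nitrophenol epi absorbance | Read-out: % inhibition relative to enzyme-containing and enzyme-free wells | Benchmarks: High control without enzyme, low control DMSO plus TDP2 | Replicates: Singlicate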
NSD2 inh: inhibitors of human histone methyltransferase NSD2. 310,000 tested, 0.54% active. NSD2 peptide methylation, AlphaScreen, 120 min. AID 743445. inhibition, % at 12.5 µM; in the data active = inhibition above about 50%
LEDGF integ inh: blocks HIV-1 LEDGF/p75-dependent DNA integration; TR-FRET IN-LEDGF/p75 DNA integration, Eu/Cy5; inhibition, % at 3.7 µM; 370,000 tested, 0.64% active; AID 743269;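 active = inhibition above the screen-wide mean plus 3 SD, cut at about 13% in these data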;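 note: signal is the Cy5 over europium emission ratio at 671 and 618 nm; 0% = plate median of compound wells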
UCH37 DUB inh: human UCH37 deubiquitinating enzyme inhibition; purified proteasome/UCH37, Ub-AMC cleavage fluorescence; inhibition, % (concentration not given with the values); 330,000 tested, 0.33% active; AID 588478;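 active = mean inhibition over replicate wells above about 20%, limit read from the data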;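 note: 0% = compound-free wells with enzyme and 100% = wells lacking proteasome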
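assay system = human UCH37 enzyme supplied as purified proteasome complex | amount = proteasome at 0.15 nM in the dispensed enzyme solution | schedule = 30 min compound-proteasome preincubation then 25 min substrate reaction, room temperature | measured by = fluorescence, ex 355 nm, em 460 nm | benchmarks = no-proteasome wells (full inhibition) and compound-free wells (no inhibition)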
UCH37 reconfirm: reconfirmed inhibitor of human deubiquitinase UCH37. shares compounds with UCH37 DUB inh. Proteasome-bound UCH37, Ub-AMC cleavage fluorescence. inhibition, % at 20 µM. 480 tested, 27% active;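 active = average inhibition over replicates above about 50%, so the earlier screening hit is confirmed, limit read from the data; inactive = the rest, counted as false positives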;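 note: based on cleavage rate fitted by regression over a 30 min kinetic read; 0% = proteasome plus Ub-AMC and 100% = Ub-AMC without proteasome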
Starred values were filed as active, the others as inactive; . = not tested or not shown; ! = not active in a repeat. An excerpt weighted towards active compounds, which were near 1.3% of everything screened.

SMILES | CASP6 VEID inh | TDP2 absorb | NSD2 inh | LEDGF integ inh | UCH37 DUB inh | UCH37 reconfirm
C[C@@H]1NC(=O)[C@H](CCC(N)=O)NC(=O)c2cc([N+](=O)[O-])cc(I)c2NCC[C@@H](C(N)=O)NC1=O | . | . | . | . | 50* | -1
CCn1c(SCC(=O)NN=C/C=C\c2ccco2)nc2ccccc21 | . | . | . | . | 4 | .
C=CCSC1=N/C(=C\c2ccc3c(c2)OCO3)C(=O)S1 | . | 7 | -1 | 2 | 0 | .
O=C(Cn1cc(C(F)(F)F)ccc1=O)NN=Cc1cccc(Cl)c1 | . | . | . | . | 1 | .
Cc1nn(C)cc1C=NNC(=O)Cn1nnc(N)n1 | . | . | . | . | 1 | .
Cc1ccc(/C=C/c2ccc(N(C)C)cc2)[n+](C)c1 | -5 | -8 | 6 | -11 | 27* | 30
O=C(O)C(c1ccccc1)N1C(=O)/C(=C\c2ccc(-c3ccccc3Cl)o2)SC1=S (configuration not stated) | 86* | -11 | 3 | 6 | 38* | 100*
CSc1nnc(NC(=O)c2cc(=O)c3cc(C)cc(C)c3o2)s1 | -2 | 8 | 24 | 5 | 34* | 9
CC(=O)N1CCCc2cc(S(=O)(=O)NCCC3=CCCCC3)ccc21 | . | 4 | 1 | -2 | 54* | 76*
Cc1cc(N2C(=O)C(O)=C(C(=O)c3cc4ccccc4o3)C2c2ccc(Cl)cc2)no1 (configuration not stated) | 33 | 6 | -2 | 7 | . | .
CC(=NNC(=O)c1ccc(CSc2cccc3cccnc23)cc1)C1CCCCC1 | . | . | . | . | -43 | .
COC/C=C/C1=CC2=CC(=O)C(C)(OC(=O)c3cnc4ccccc4n3)C(=O)C2=CN1C1CC1 (configuration not stated) | 5 | 14 | . | 6 | 47* | 24
Cc1c(NS(=O)(=O)c2cc(C(=O)NCc3cccc(Cl)c3)ccc2Cl)c(=O)n(-c2ccccc2)n1C | 1 | 4 | 2 | 3 | 2 | .
CC(=NNS(=O)(=O)c1ccc(C)cc1)c1cc2ccccc2oc1=O | . | . | . | . | 3 | .
COc1ccc(C)cc1S(=O)(=O)N1CCC(C(=O)NCCC2=CCCCC2)CC1 | . | 0 | -3 | -3 | 32* | 6
CCOc1ccccc1C(=O)NN=Cc1ccoc1 | . | . | . | . | 3 | .
Cc1cc(C(=O)COC(=O)c2n[nH]c(=O)c3ccccc23)c(C)n1C | 4 | 19 | 0 | 3 | 1 | .
NC(=NOCc1ccc([N+](=O)[O-])cc1)c1ccccn1 | . | . | . | . | 4 | .
O=C(O)CC/C(=C\c1ccc(N2CCOCC2)c([N+](=O)[O-])c1)c1nc2ccccc2s1 | -7 | 7 | 4 | 3 | 26* | 20
COCCNc1nc(SC)nc2sc3c(c12)CCN(C)C3 | -6 | 9 | 4 | -1 | -129 | .
O=C(NN=Cc1ccc2c(c1)OCO2)c1cc(-c2ccco2)nc2ccccc12 | . | . | . | . | -64 | .
Cc1ccc(NC(=S)NN=Cc2ccc(OCCC(C)C)cc2)c(C)c1 | . | . | . | . | 1 | .
Cc1ccc(-n2[nH]c(C)c(/C=N/Nc3ccc([N+](=O)[O-])cc3[N+](=O)[O-])c2=O)cc1C | . | 9 | 62* | 1 | . | .
COc1cc(/C=C(\C#N)C(=O)NCC2CCCO2)ccc1O (configuration not stated) | . | -12 | 2 | -4 | 6 | .
N#C/C(=C\c1ccco1)c1nc2ccccc2s1 | . | -3 | . | 1 | 7 | .
SMILES | CASP6 VEID inh | TDP2 absorb | NSD2 inh | LEDGF integ inh | UCH37 DUB inh | UCH37 reconfirm
CCOc1ncccc1C(=O)Nc1ccccc1N1CCOCC1 | 2 | -9 | -8 | 0 | 2 | .
Cc1[nH][nH]c(=O)c1C(c1c(C)[nH][nH]c1=O)c1cn(Cc2cccc3ccccc23)c2ccccc12 | . | 60* | . | 12 | 83* | 50
CC(=NNC(=O)c1nnn(-c2nonc2N)c1CN(C)C)c1ccco1 | . | . | . | . | 4 | .
CCCn1c(=O)c2sccc2n2c(CCCC(=O)NCc3cccnc3)nnc12 | -4 | -6 | -3 | 1 | 0 | .
Cn1nccc1C(=O)Oc1cccc(C=NNC(=O)c2ccccc2O)c1 | . | . | . | . | -1 | .
CCCn1c(NC(=O)c2ccc(Br)cc2)nc2ccccc21 | . | 3 | -4 | 4 | -166 | .
CCOC(=O)c1c(N=Cc2cccc([N+](=O)[O-])c2O)sc(C)c1C | . | . | . | . | 4 | .
Cc1ccc(SC(c2ccccc2)C(Cn2cncn2)C(=O)c2ccccc2)cc1 (configuration not stated) | . | -3 | 0 | 3 | 42* | 20
COCCNC(=O)/C(C#N)=C/c1ccc(-c2ccc(OC)cc2[N+](=O)[O-])o1 | . | -2 | -3 | 0 | 52* | 30
CCOC(=O)NN=C(C)c1ccc(C)c([N+](=O)[O-])c1 | . | . | . | . | 3 | .
NC(=O)CC(NC(=O)Cc1ccc(Cl)cc1)c1ccc(NCCc2ccccc2F)c([N+](=O)[O-])c1 (configuration not stated) | -1 | -14 | . | 0 | 48* | 2
CC(C)(C)c1ccc(C(=O)NC(=S)N2CCCCCC2)cc1 | -4 | 18 | 4 | 21* | 3 | .
O=C(O)CC1S/C(=N/N=Cc2ccc(-c3ccccc3[N+](=O)[O-])o2)NC1=O (configuration not stated) | . | . | . | . | 26* | 28
Cc1ccc(NC2C(=O)NC(=O)NC2=O)cc1 | 16 | 4 | . | 0 | 80* | -2
COC/C=C/C1=CC2=CC(=O)C(C)(OC(=O)c3cnc4ccccc4n3)C(=O)C2=CN1c1ccc(OC)cc1 (configuration not stated) | . | 3 | . | 1 | -2 | .
COCCNC(=O)/C(C#N)=C/c1ccc(N2CCOCC2)o1 | . | 2 | 2 | -2 | 38* | 36
C[N+]1(C)CCC(=C2c3ccccc3CC(=O)c3sccc32)CC1 | . | 18 | . | 3 | 75* | 19
C=Cc1c(C)c2cc3[nH]c(cc4nc(cc5nc(cc1[nH]2)C(C)=C5CCC(=O)O)C(CCC(=O)O)=C4C)c(C)c3C=C | 57* | 13 | . | 85* | 47*! | 100*
Cc1cc(/C=N/NC(=O)C(O)(c2ccccc2)c2ccccc2)c(C)n1-c1ccc(C(=O)O)cc1 | 35 | -18 | 5 | 5 | . | .
O=C(NN=Cc1c[nH]c2ccccc12)c1cc(-c2ccc(-c3ccccc3)cc2)n[nH]1 | . | . | . | . | 2 | .
COc1ccc(-c2nn(-c3ccccc3)cc2/C=C2/SC(=S)N(CCC(=O)O)C2=O)c(C)c1 | 29 | -9 | 8 | 6 | . | .
CC1=CN2C(=N)/C(=C/c3ccco3)C(=O)N=C2S1 | 5 | 7 | 19 | 4 | 10 | .
CC(C)(C)C(C(=O)Oc1ccccc1)c1ccccc1 (configuration not stated) | -2 | 13 | . | 0 | 24* | .
CC(C)=CCC(C)(C)C1OCCN1C(=O)c1ccccc1 (configuration not stated) | . | 11 | -2 | 0 | 63* | 68*
COc1cc(/C=C(\NC(=O)c2ccccc2)C(=O)Nc2cccc(O)c2)c([N+](=O)[O-])cc1OC | . | 1 | 8 | 2 | 51* | 5
COc1cc(-n2c(C)nc3cc(C(=O)O)ccc32)cc(OC)c1OC | . | 4 | -1 | -3 | 3 | .
C(C#CCCCCCCCCC[n+]1ccccc1)#CCCCCCCCCC[n+]1ccccc1 | . | -6 | 17 | -7 | 34* | 69*
COc1ccc(C(=O)c2ccccc2)c2c(O)ccc(C(=O)c3ccccc3)c12 | . | -9 | 2 | 1 | 41* | -7
